How the values were obtained:
[1] = system: Homo sapiens; assay: Final time point in terminal phase in patient (3 patients) with renal insufficiency assessed as hydroxy flutamide at 250 mg, po administered as single dose by gas chromatography; assay type: ADME, organism-based; settings: in vivo
Method in brief: (§1)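 Males grouped by 24 h CLcr normalised to body surface area (>80, 50–80, 30–49, 5–29 ml min−1 1.73 m−2), fasted 10 h pre-dose and 4 h post-dose, given a single oral 250 mg flutamide dose. Plasma sampled 0–96 h; urine collected in blocks to 96 h. Flutamide and hydroxyflutamide measured by GC with electron-capture detection. Renal CL = Ae(0,96 h)/AUC(0,96 h); t1/2 = 0.693/λz.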

[2] = system: Homo sapiens; assay: Terminal half life in patient (3 patients) with renal insufficiency assessed as hydroxy flutamide at 250 mg, po administered as single dose by gas chromatography; assay type: ADME, organism-based; settings: in vivo; method in brief: as §1
[3] = AUC (0 to 24 hrs) in patient (4 patients) with renal insufficiency at 250 mg, po administered as single dose by gas chromatography; assay type: ADME, organism-based; set-up: dose 250 mg, time < 24 hr, route oral; settings: human, in vivo
[4] = AUC (0 to 96 hrs) in patient (4 patients) with renal insufficiency at 250 mg, po administered as single dose by gas chromatography; assay type: ADME, organism-based; set-up: time < 96 hr, dose 250 mg, route oral; settings: human, in vivo
[5] = system: Homo sapiens; assay: Cmax in patient (4 patients) with renal insufficiency assessed as hydroxy flutamide at 250 mg, po administered as single dose by gas chromatography; assay type: ADME, organism-based; set-up: dose 250 mg, route oral; settings: in vivo
[6] = system: Homo sapiens; assay: AUC (0 to infinity) in patient (4 patients) with renal insufficiency at 250 mg, po assessed as hydroxy flutamide administered as single dose by gas chromatography; assay type: ADME, organism-based; set-up: dose 250 mg, time infinity, route oral; settings: in vivo
[7] = system: Homo sapiens; assay: Terminal half life in patient (4 patients) with renal insufficiency assessed as hydroxy flutamide at 250 mg, po administered as single dose by gas chromatography; assay type: ADME, organism-based; settings: in vivo; method in brief: as §1
[8] = AUC (0 to 96 hrs) in patient (6 patients) with renal insufficiency at 250 mg, po administered as single dose 4 hrs prior to hemodialysis treatment measured at starting time of dialysis and post dialysis treatment by gas chromatography; assay type: ADME, organism-based; set-up: dose 250 mg, time < 96 hr, route oral; settings: human, in vivo
[9] = Drug excretion in urine of patient (6 patients) with renal insufficiency at 250 mg, po administered as single dose 4 hrs prior to hemodialysis treatment measured at starting time of dialysis and post dialysis treatment by gas chromatography; assay type: ADME, organism-based; settings: human, in vivo
Method in brief: (§2)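 Group V haemodialysis males (CLcr <5 ml min−1 1.73 m−2). Single oral 250 mg flutamide (two 125 mg capsules) right after HD; after 14-day washout, same dose 4 h before HD lasting 2–4 h. Venous samples to 48 h, arterial/venous during HD, dialysate in hourly blocks. GC with 63Ni electron-capture detection. CL(HD) = dialysate Ae(HD)/arterial AUC(HD); renal CL = Ae(0,48)/AUC(0,48 h).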

[10] = Drug recovery in dialysate of patient (6 patients) with renal insufficiency at 250 mg, po administered as single dose 4 hrs prior to hemodialysis treatment measured during dialysis treatment by gas chromatography; assay type: ADME, organism-based; settings: human, in vivo; method in brief: as §2
[11] = system: Homo sapiens; assay: Cmax in patient (6 patients) with renal insufficiency assessed as hydroxy flutamide at 250 mg, po administered as single dose 4 hrs prior to hemodialysis treatment measured at starting time of dialysis and post dialysis treatment by gas chromatography; assay type: ADME, organism-based; set-up: dose 250 mg, route oral; settings: in vivo
[12] = system: Homo sapiens; assay: Tmax in patient (6 patients) with renal insufficiency assessed as hydroxy flutamide at 250 mg, po administered as single dose 4 hrs prior to hemodialysis treatment measured at starting time of dialysis and post dialysis treatment by gas chromatography; assay type: ADME, organism-based; settings: in vivo; method in brief: as §2
[13] = system: Homo sapiens; assay: AUC (0 to 96 hrs) in patient (6 patients) with renal insufficiency assessed as hydroxy flutamide at 250 mg, po administered as single dose 4 hrs prior to hemodialysis treatment measured at starting time of dialysis and post dialysis treatment by gas chromatography; assay type: ADME, organism-based; set-up: time < 96 hr, dose 250 mg, route oral; settings: in vivo
[14] = system: Homo sapiens; assay: Final time point in terminal phase in patient (6 patients) with renal insufficiency assessed as hydroxy flutamide at 250 mg, po administered as single dose 4 hrs prior to hemodialysis treatment measured at starting time of dialysis and post dialysis treatment by gas chromatography; assay type: ADME, organism-based; settings: in vivo; method in brief: as §2
[15] = Drug recovery in dialysate of patient (6 patients) with renal insufficiency assessed as hydroxy flutamide at 250 mg, po administered as single dose 4 hrs prior to hemodialysis treatment measured during dialysis treatment by gas chromatography; assay type: ADME, organism-based; settings: human, in vivo; method in brief: as §2
[16] = Cmax in patient (6 patients) with renal insufficiency at 250 mg, po administered as single dose by gas chromatography; assay type: ADME, organism-based; set-up: dose 250 mg, route oral; settings: human, in vivo
[17] = AUClast in patient (6 patients) with renal insufficiency at 250 mg, po administered as single dose by gas chromatography; assay type: ADME, organism-based; set-up: dose 250 mg, time 0 - last, route oral; settings: human, in vivo
[18] = Drug excretion in urine of patient (6 patients) with renal insufficiency at 250 mg, po administered as single dose by gas chromatography; assay type: ADME, organism-based; settings: human, in vivo; method in brief: as §1
[19] = system: Homo sapiens; assay: AUC (0 to infinity) in patient (6 patients) with renal insufficiency at 250 mg, po assessed as hydroxy flutamide administered as single dose by gas chromatography; assay type: ADME, organism-based; set-up: dose 250 mg, route oral, time infinity; settings: in vivo
[20] = Cmax in patient (7 patients) with renal insufficiency at 250 mg, po administered as single dose by gas chromatography; assay type: ADME, organism-based; set-up: dose 250 mg, route oral; settings: human, in vivo
[21] = AUC (0 to 24 hrs) in patient (7 patients) with renal insufficiency at 250 mg, po administered as single dose by gas chromatography; assay type: ADME, organism-based; set-up: dose 250 mg, time < 24 hr, route oral; settings: human, in vivo
[22] = AUC (0 to 96 hrs) in patient (7 patients) with renal insufficiency at 250 mg, po administered as single dose by gas chromatography; assay type: ADME, organism-based; set-up: dose 250 mg, time < 96 hr, route oral; settings: human, in vivo
[23] = Elimination rate constant in patient with renal insufficiency at 250 mg, po administered first dose followed by 14 days wash out period and administered second dose 4 hrs prior to hemodialysis measured during hemodialysis treatment by gas chromatography; assay type: ADME, organism-based; settings: human, in vivo; method in brief: as §2
[24] = system: Homo sapiens; assay: Toxicity in patient with renal insufficiency assessed as fatigue at 250 mg, po administered as single dose; assay type: organism-based; settings: in vivo
Method in brief: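 26 male subjects in groups by 24 h creatinine clearance (normalized to body surface area): >80, 50–80, 30–49, 5–29, <5 ml min−1 1.73 m−2 on haemodialysis. Given as two 125 mg capsules after a 10 h fast, continued 4 h post-dose. Prescription drugs withheld for the same period. Subjects confined 12 h pre-dose to 48 h post-dose, with adverse events compared across renal-function groups.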

[25] = AUClast in patient (7 patients) with renal insufficiency at 250 mg, po administered as single dose by gas chromatography; assay type: ADME, organism-based; set-up: dose 250 mg, time 0 - last, route oral; settings: human, in vivo
[26] = system: Homo sapiens; assay: AUC (0 to infinity) in patient (7 patients) with renal insufficiency at 250 mg, po assessed as hydroxy flutamide administered as single dose by gas chromatography; assay type: ADME, organism-based; set-up: dose 250 mg, route oral, time infinity; settings: in vivo
[27] = system: Homo sapiens; assay: Final time point in terminal phase in patient (7 patients) with renal insufficiency assessed as hydroxy flutamide at 250 mg, po administered as single dose by gas chromatography; assay type: ADME, organism-based; settings: in vivo; method in brief: as §1
[28] = system: Homo sapiens; assay: Terminal half life in patient (7 patients) with renal insufficiency assessed as hydroxy flutamide at 250 mg, po administered as single dose by gas chromatography; assay type: ADME, organism-based; settings: in vivo; method in brief: as §1
[29] = Drug excretion in urine of patient (7 patients) with renal insufficiency assessed as hydroxy flutamide at 250 mg, po administered as single dose by gas chromatography; assay type: ADME, organism-based; settings: human, in vivo; method in brief: as §1
[30] = AUC (0 to 24 hrs) in patient (3 patients) with renal insufficiency at 250 mg, po administered as single dose by gas chromatography; assay type: ADME, organism-based; set-up: time < 24 hr, dose 250 mg, route oral; settings: human, in vivo
[31] = system: Homo sapiens; assay: Tmax in patient (3 patients) with renal insufficiency assessed as hydroxy flutamide at 250 mg, po administered as single dose by gas chromatography; assay type: ADME, organism-based; settings: in vivo; method in brief: as §1

With `CC(C)C(=O)Nc1ccc([N+](=O)[O-])c(C(F)(F)F)c1` [FLUTAMIDE] the Time [1] was 52 h, the “beta t1/2” value [2] was 8 h and the AUC(0-t) at 24 h [3] was 107 ng·h/mL. The AUC(0-t) at 96 h [4] was 107 ng·h/mL, the Cmax [5] was 874 ng/mL and the AUC [6] was 6499 ng·h/mL. For the same compound, the “beta t1/2” value [7] was 9 h, the AUC(0-t) at 96 h [8] was 217 ng·h/mL and the Drug excretion [9] was 0 µg. For the same compound, the Drug recovery [10] was 0 mg, the Cmax [11] was 869 ng/mL and the Tmax [12] was 1 h. For the same compound, the AUC [13] was 5963 ng·h/mL, the Time [14] was 43 h and the Drug recovery [15] was 1.2 mg. It also gave a Cmax [16] of 53.4 ng/mL, an AUC(0-t) [17] of 75.8 ng·h/mL and a Drug excretion [18] of 24.4 µg. It also gave an AUC [19] of 5527 ng·h/mL, a Cmax [20] of 20.9 ng/mL and an AUC(0-t) at 24 h [21] of 59.8 ng·h/mL. For the same compound, the AUC(0-t) at 96 h [22] was 59.8 ng·h/mL, the k el [23] was 5.56e-05 s⁻¹ and the Activity [24] was 12%. The AUC(0-t) [25] was 32.5 ng·h/mL, the AUC [26] was 4993 ng·h/mL and the Time [27] was 38.6 h. For the same compound, the “beta t1/2” value [28] was 7.1 h, the Drug excretion [29] was 88.3 µg and the AUC(0-t) at 24 h [30] was 98 ng·h/mL. The Tmax [31] was 3 h.

From ChEMBL document CHEMBL3784969, “Pharmacokinetics of flutamide in patients with renal insufficiency” (Br J Clin Pharmacol, 1999)
